From ChEMBL document CHEMBL1156948, “Statistical molecular design of a focused salicylidene acylhydrazide library and multivariate QSAR of inhibition of type III secretion in the Gram-negative bacterium Yersinia” (Bioorg Med Chem, 2010)
Calls of active or inactive are those of the source. No rule for the calls is given here.

What was measured:
[1] = system: Yersinia pseudotuberculosis YPIII; test: Inhibition of T3S in Yersinia pseudotuberculosis YPIII expressing yopE-luxAB at 3.13 uM after 3 hrs by luciferase reporter gene assay
In short: (§1)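 Strain YPIII pIB102 (yopE-luxAB) grown overnight at room temperature in BHI with 5 mM EGTA and 20 mM MgCl2 (calcium depletion), adjusted to OD600 0.088–0.095. Compound added from DMSO at 1.56–200 µM final (eight concentrations). Shaken 1 h at room temperature, then 2 h at 37 °C. Decanal added and light emission read immediately. Triplicates, repeated at least three times.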

[2] = system: Escherichia coli; test: Antibacterial activity against Escherichia coli DH5[alpha] at 50 uM after 23 hrs by broth dilution assay; type: functional, organism-based
In short: (§2)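 Overnight LB culture of E. coli DH5α grown at 37 °C, diluted to OD600 0.1 in LB with 2.5 mM CaCl2; compound added from DMSO stock to final 50 or 100 µM. Incubated at 37 °C with absorbance at 595 nm followed over 23 h.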

[3] = system: Yersinia pseudotuberculosis YPIII; test: Inhibition of T3S in Yersinia pseudotuberculosis YPIII expressing yopE-luxAB at 50 uM after 3 hrs by luciferase reporter gene assay; in short: as §1
[4] = system: Yersinia pseudotuberculosis; test: Antibacterial activity against Yersinia pseudotuberculosis expressing pIB102 at 50 uM after 23 hrs by broth dilution assay; type: functional, organism-based
In short: (§3)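 Wild-type pIB102 grown overnight in LB at room temperature, diluted to OD600 = 0.1 in LB with 2.5 mM CaCl2. Compound added from DMSO stock to final 50 and 100 µM. Incubated at 37 °C with absorbance at 595 nm read over 23 h.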

[5] = system: Yersinia pseudotuberculosis YPIII; test: Inhibition of T3S in Yersinia pseudotuberculosis YPIII expressing yopE-luxAB at 1.56 uM after 3 hrs by luciferase reporter gene assay; in short: as §1
[6] = system: Yersinia pseudotuberculosis YPIII; test: Inhibition of T3S in Yersinia pseudotuberculosis YPIII expressing yopE-luxAB at 25 uM after 3 hrs by luciferase reporter gene assay; in short: as §1
[7] = system: Yersinia pseudotuberculosis YPIII; test: Inhibition of T3S in Yersinia pseudotuberculosis YPIII expressing yopE-luxAB at 6.25 uM after 3 hrs by luciferase reporter gene assay; in short: as §1
[8] = system: Yersinia pseudotuberculosis YPIII; test: Inhibition of T3S in Yersinia pseudotuberculosis YPIII expressing yopE-luxAB at 100 uM after 3 hrs by luciferase reporter gene assay; in short: as §1
[9] = system: Yersinia pseudotuberculosis; test: Antibacterial activity against Yersinia pseudotuberculosis expressing pIB102 at 100 uM after 23 hrs by broth dilution assay; type: functional, organism-based; in short: as §3
[10] = system: Escherichia coli; test: Antibacterial activity against Escherichia coli DH5[alpha] at 100 uM after 23 hrs by broth dilution assay; type: functional, organism-based; in short: as §2
[11] = system: Yersinia pseudotuberculosis YPIII; test: Inhibition of T3S in Yersinia pseudotuberculosis YPIII expressing yopE-luxAB at 12.5 uM after 3 hrs by luciferase reporter gene assay; in short: as §1
[12] = system: Yersinia pseudotuberculosis YPIII; test: Inhibition of T3S in Yersinia pseudotuberculosis YPIII expressing yopE-luxAB at 200 uM after 3 hrs by luciferase reporter gene assay; in short: as §1

Structure (SMILES) | inhibition [1] | Activity [2] | inhibition [3] | Activity [4] | inhibition [5] | inhibition [6] | inhibition [7] | inhibition [8] | Activity [9] | Activity [10] | inhibition [11] | inhibition [12]
COc1cccc(/C=N/NC(=O)c2ccccc2[N+](=O)[O-])c1O | 19% | inactive | 32% | inactive | -5% | 19% | 14% | 68% | inactive | inactive | 12% | 94%
COc1cccc(C(=O)N/N=C/c2cc(C(C)(C)C)cc(C(C)(C)C)c2O)c1 | 4% | inactive | 23% | inactive |  | 14% | 7% | 21% | inactive | inactive | 13% | 11%
O=C(N/N=C/c1c(O)cc(O)cc1O)c1sc2ccccc2c1Cl | 10% | inactive | 70% | inactive | 2% | 44% | 21% | 79% | inactive | inactive | 33% | 87%
COc1ccc(C(=O)N/N=C/c2cc(I)cc(I)c2O)cc1OC | 4% | inactive | 24% | inactive |  | 30% | 19% | 33% | inactive | inactive | 23% | 40%
CC(C)(C)c1ccc(O)c(/C=N/NC(=O)CC23CC4CC(CC(C4)C2)C3)c1 | 3% | inactive | 10% | inactive | -6% | 17% | 10% | 17% | inactive | inactive | 13% | -1%
O=C(COc1ccc(F)cc1)N/N=C/c1cc(I)cc(I)c1O | 0% | inactive | 30% | inactive |  | 21% | 15% | 36% | inactive | inactive | 18% | 44%
O=C(CC12CC3CC(CC(C3)C1)C2)N/N=C/c1cc([N+](=O)[O-])cc([N+](=O)[O-])c1O | -5% | inactive | 18% | inactive |  | 6% | 1% | 20% | inactive | inactive | 10% | 13%
COc1ccc(/C=N/NC(=O)C(N)=O)c(O)c1 | -6% | inactive | 73% | inactive |  | 13% | 4% | 94% | inactive | inactive | 8% | 97%
O=C(CCc1ccc(O)cc1)N/N=C/c1c(O)cc(O)cc1O | 18% | inactive | 29% | inactive |  | 25% | 20% | 36% | inactive | inactive | 23% | 46%
COc1ccc(C(=O)N/N=C/c2cc(F)cc(Cl)c2O)cc1OC |  | inactive | 38% | inactive | -10% | 10% | 6% | 56% | inactive | inactive | 0% | 64%
CCN(CC)c1ccc(/C=N/NC(=O)COc2ccc(F)cc2)c(O)c1 | 11% | inactive | 54% | inactive |  | 35% | 17% | 58% | inactive | inactive | 23% | 50%
COc1ccc(Br)c(C(=O)N/N=C/c2ccc(Cl)cc2O)c1 | 14% | inactive | 36% | inactive |  | 31% | 10% | 49% | inactive | inactive | 25% | 58%
COc1cc([N+](=O)[O-])cc(/C=N/NC(=O)c2ccncc2)c1O | 8% | inactive | 35% | inactive |  | 28% | 16% | 42% | inactive | inactive | 21% | 51%
COc1cc(/C=N/NC(=O)COc2ccc([N+](=O)[O-])cc2)c(O)c(OC)c1 | -1% | inactive | 16% | inactive |  | 18% | 13% | 14% | inactive | inactive | 14% | -2%
COc1cccc(/C=N/NC(=O)c2cc(OC)c(OC)c(OC)c2)c1O | 14% | inactive | 43% | inactive |  | 20% | 17% | 65% | inactive | inactive | 15% | 68%
O=C(N/N=C/c1cc([N+](=O)[O-])cc([N+](=O)[O-])c1O)c1ccc(Br)cc1 | -6% | inactive | 22% | inactive |  | 19% | 9% | 22% | inactive | inactive | 12% | 18%
Cc1nnsc1C(=O)N/N=C/c1cc(F)cc(Cl)c1O |  | inactive |  |  |  |  |  |  |  | inactive |  | 
COc1cc(Br)cc(/C=N/NC(=O)C(N)=O)c1O | -4% | inactive | 9% | inactive |  | 10% | 1% | 47% | inactive | inactive | 8% | 78%
CC(C)(C)c1cc(/C=N/NC(=O)COc2ccc([N+](=O)[O-])cc2)c(O)c(C(C)(C)C)c1 | -2% | inactive | 18% | inactive |  | 12% | 7% | 18% | inactive | inactive | 14% | 4%
